Test results published in ChEMBL document CHEMBL4342473, “Lead Optimization of Benzoxazolone Carboxamides as Orally Bioavailable and CNS Penetrant Acid Ceramidase Inhibitors” (J Med Chem, 2020).
The source made the active and inactive calls. No cut-off for these calls is given here.

How the values were obtained:
[1] = target: T1, Monoglyceride lipase (Homo sapiens) (UniProt Q99685); test: Inhibition of recombinant human MAGL at 1 to 10 uM using 4-nitrophenylacetate as substrate preincubated for 5 mins followed by substrate addition and measured after 10 mins by colorimetric method
T1 sequence (whole entry): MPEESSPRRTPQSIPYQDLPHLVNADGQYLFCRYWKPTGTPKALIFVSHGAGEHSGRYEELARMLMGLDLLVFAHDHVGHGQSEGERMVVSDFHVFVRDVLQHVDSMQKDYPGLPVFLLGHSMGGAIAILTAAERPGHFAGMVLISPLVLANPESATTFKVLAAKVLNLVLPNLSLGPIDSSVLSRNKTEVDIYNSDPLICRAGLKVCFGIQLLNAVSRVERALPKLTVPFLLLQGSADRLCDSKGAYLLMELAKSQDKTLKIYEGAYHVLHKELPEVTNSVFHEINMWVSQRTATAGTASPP

[2] = target: T2, Acid ceramidase (Homo sapiens) (UniProt Q13510); test: Inhibition of acid ceramidase in human SH-SY5Y cells assessed as increase in intracellular accumulation of Cer (d18:0/16:0) measured after 3 hrs by LC/MS analysis; type: cell-based
T2 sequence (whole entry): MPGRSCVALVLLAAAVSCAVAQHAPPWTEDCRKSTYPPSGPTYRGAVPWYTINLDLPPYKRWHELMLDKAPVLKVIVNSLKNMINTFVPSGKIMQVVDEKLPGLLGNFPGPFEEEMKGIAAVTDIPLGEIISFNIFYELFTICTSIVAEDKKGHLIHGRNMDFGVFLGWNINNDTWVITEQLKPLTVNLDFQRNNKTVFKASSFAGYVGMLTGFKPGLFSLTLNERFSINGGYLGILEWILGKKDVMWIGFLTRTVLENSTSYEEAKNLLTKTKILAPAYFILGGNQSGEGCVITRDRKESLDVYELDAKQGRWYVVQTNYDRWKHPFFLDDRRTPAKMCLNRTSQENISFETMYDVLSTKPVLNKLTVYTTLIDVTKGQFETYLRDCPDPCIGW
How it was run: (§1)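 SH-SY5Y neuroblastoma cells exposed 3 h to 1, 2.5, 5 and 10 μM; AC activity by LC/MS-based assay; ceramide species, sphingosine, SM and HexCer (d18:1/16:0) quantified by LC/MS; means ± S.E.M. of at least six determinations, experiment repeated twice.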

[3] = target: T2, Acid ceramidase (Homo sapiens); test: Inhibition of acid ceramidase in human SH-SY5Y cells assessed as increase in intracellular accumulation of Cer (d18:1/16:0) measured after 3 hrs by LC/MS analysis; type: cell-based; how it was run: as §1
[4] = target: T2, Acid ceramidase (Homo sapiens); test: Inhibition of acid ceramidase in human SH-SY5Y cells assessed as decrease in sphingosine level measured after 3 hrs by LC/MS analysis; type: cell-based; how it was run: as §1
[5] = target: T2, Acid ceramidase (Homo sapiens); test: Inhibition of acid ceramidase in human SH-SY5Y cells assessed as increase in intracellular accumulation of Cer (d18:1/16:0) at 10 uM measured up to 6 hrs by LC/MS analysis; type: cell-based
How it was run: (§2)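 Human neuroblastoma SH-SY5Y cells incubated with compound at 10 μM for 30 min, 1 h, 3 h and 6 h; AC activity by LC/MS-based activity assay; Cer (d18:0/16:0), Cer (d18:1/16:0), sphingosine, SM (d18:1/16:0) and HexCer (d18:1/16:0) quantified by LC/MS.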

Mus musculus = test: Neuroprotective activity in ip dosed C57BL/6J/129SvEV mouse model of Gaucher's disease assessed as reduction in GluSph (d18:1) level in brain administered once daily for 14 days measured 1 hr post-last dose by MS analysis; type: functional, organism-based
How it was run: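 4L;C* mice (neuropathic Gaucher model) given 30 or 90 mg kg–1 i.p. once daily for 14 days from postnatal day 5; killed 1 h after last dose; brain GluSph (d18:1) measured; N = 4–8 per group, mixed sexes.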

[6] = Unbound plasma concentration in C57BL/6J/129SvEV mouse model of Gaucher's disease at 90 mg/kg, ip administered once daily for 14 days measured 1 hr post last dose; type: ADME, organism-based; conditions: in vivo
How it was run: (§3)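 4L;C* mice dosed i.p. once daily for 14 days, killed 1 h after last dose (day 14); plasma and brain drug levels measured; unbound concentrations from plasma and brain unbound fractions (mean of two technical replicates); N = 4–8, mixed sexes.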

[7] = Unbound plasma concentration in C57BL/6J/129SvEV mouse model of Gaucher's disease at 30 mg/kg, ip administered once daily for 14 days measured 1 hr post last dose; type: ADME, organism-based; conditions: in vivo; how it was run: as §3
[8] = Unbound plasma concentration in twitcher mouse model of Krabbe's disease at 30 mg/kg, ip administered once daily for 20 days measured 1 hr post-last dose; type: ADME, organism-based; conditions: in vivo
How it was run: (§4)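 Twitcher mice dosed i.p. once daily for 20 days, sacrificed 1 h after last dose (day 20); drug measured in plasma and brain; unbound levels from unbound fractions (mean of two technical replicates); N = 3 males + 3 females per group.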

[9] = Unbound drug level in brain of twitcher mouse model of Krabbe's disease at 90 mg/kg,ip administered once daily for 20 days measured 1 hr post-last dose; type: ADME, organism-based; conditions: in vivo; how it was run: as §4
Acid ceramidase = target: T3, Acid ceramidase (Homo sapiens, UniProt Q13510); test: Time-dependent inhibition of human acid ceramidase expressed in HEK293 cells using Rbm14-12 as substrate by fluorescence assay; type: cell-based
T3 sequence (Q13510 whole entry): T2 sequence (whole entry)
How it was run: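 hAC-enriched lysates with fluorogenic substrate Rbm 14-12; vehicle 1% DMSO; time-dependent inhibition analysed for ki/KI and ki; two independent experiments, each in two technical replicates.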

[10] = target: T2, Acid ceramidase (Homo sapiens); test: Inhibition of acid ceramidase in human SH-SY5Y cells at 10 uM using N-lauroyl ceramide as substrate by LC/MS analysis; type: cell-based; conditions: TDE = time-dependent effect; how it was run: as §2
[11] = target: T2, Acid ceramidase (Homo sapiens); test: Inhibition of acid ceramidase in human SH-SY5Y cells assessed as change in intracellular accumulation of HexCer (d18:1/16:0) at 10 uM measured up to 6 hrs by LC/MS analysis; type: cell-based; how it was run: as §2
[12] = Ratio of unbound drug level in brain of C57BL/6J/129SvEV mouse model of Gaucher's disease at 30 mg/kg, ip administered once daily for 14 days measured 1 hr post-last dose to EC50 for inhibition of acid ceramidase in Krabbe's disease patient-derived primary fibroblasts; type: organism-based; conditions: in vivo
How it was run: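 Gaucher-model 4L;C* mice (N = 4–8, mixed sexes) got 30 or 90 mg kg–1 i.p. once daily for 14 days from postnatal day 5 and were sacrificed 1 h after the day-14 dose. Compound levels were measured in plasma and brain, and unbound brain level came from brain fraction unbound (two technical replicates). The reference EC50 was from Krabbe patient primary fibroblasts incubated 2 h across concentrations (two independent experiments, duplicates).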

[13] = Ratio of unbound drug level in brain of twitcher mouse model of Krabbe's disease at 90 mg/kg,ip administered once daily for 20 days measured 1 hr post-last dose to EC50 for inhibition of acid ceramidase in Krabbe's disease patient-derived primary fibroblasts; type: organism-based; conditions: in vivo
How it was run: (§5)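 Twitcher mice (3 males + 3 females per group) got 30 or 90 mg kg–1 i.p. once daily for 20 days from postnatal day 10 and were sacrificed 1 h after the day-20 dose. Plasma and brain levels were measured, and unbound brain level came from brain fraction unbound (two technical replicates). The EC50 was from Krabbe patient primary fibroblasts exposed 2 h to a concentration series (two independent experiments, duplicates).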

[14] = Ratio of unbound drug level in brain of twitcher mouse model of Krabbe's disease at 30 mg/kg,ip administered once daily for 20 days measured 1 hr post-last dose to EC50 for inhibition of acid ceramidase in Krabbe's disease patient-derived primary fibroblasts; type: organism-based; conditions: in vivo; how it was run: as §5

CC(C)CNC(=O)n1c(=O)oc2cc(C3CCN(C)CC3)ccc21
inhibition [1]: inactive
inhibition [2]: Dose-dependent effect
inhibition [3]: Dose-dependent effect
inhibition [4]: Dose-dependent effect
inhibition [5]: Active
Activity (Mus musculus): Dose-dependent effect
Cp(f) [6]: 2320 nM
Cp(f) [7]: 420 nM
Cp(f) [8]: 110 nM
Drug uptake(free) [9]: 2.15 µM
kinact (Acid ceramidase): 0.15 min⁻¹
inhibition [10]: Tde
inhibition [11]: inactive
Ratio [12]: 1.9
Ratio [13]: 5.2
Ratio [14]: 2
